Data: ChEMBL document CHEMBL1681759, “Synthesis and biological evaluation of benzimidazole-5-carbohydrazide derivatives as antimalarial, cytotoxic and antitubercular agents” (Bioorg Med Chem, 2011)
Values after ≈ are worked out from the molar mass of the structure shown.

What follows are compounds tested on Mycobacterium tuberculosis (assay: Antimycobacterial activity against multidrug-resistant Mycobacterium tuberculosis clinical isolate after 5 days by tetrazolium microplate assay). Settings: 120 h.
Type: functional
Outline: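 Tetrazolium microplate assay run in 7H9GC broth. DMSO stocks (4 mg/mL) were diluted to final 0.4–25 µg/mL. Isoniazid (0.125–32 µg/mL) and rifampin (0.063–16 µg/mL) were positive controls; inoculum-only and DMSO controls were included. Plates were incubated 5 days at 37 °C, then an MTT-Tween 80 mix was added and incubation continued 24 h at 37 °C. Run in triplicate. MIC = lowest concentration preventing the yellow-to-purple colour change.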

| Compound | MIC [mg/L] |
| --- | --- |
| COc1cc(C(=O)NNC(=O)c2ccc3[nH]c(-c4ccc([N+](=O)[O-])o4)nc3c2)cc(OC)c1OC | 25 (≈ 51.9 µM) |
| O=CNNC(=O)c1ccc2[nH]c(-c3ccc([N+](=O)[O-])o3)nc2c1 | > 25 |
| CO[C@H]1/C=C/O[C@@]2(C)Oc3c(C)c(O)c4c(O)c(c(/C=N/N5CCN(C)CC5)c(O)c4c3C2=O)NC(=O)/C(C)=C\C=C\[C@H](C)[C@H](O)[C@@H](C)[C@@H](O)[C@@H](C)[C@H](OC(C)=O)[C@@H]1C [RIFAMPIN] | 2 (≈ 2.43 µM) |
| O=C(O)c1ccc2[nH]c(-c3ccc([N+](=O)[O-])o3)nc2c1 | > 25 |
| O=C(NNC(=O)c1cc2ccccc2cc1O)c1ccc2[nH]c(-c3ccc([N+](=O)[O-])s3)nc2c1 | > 25 |
| NNC(=O)c1ccncc1 [ISONIAZID] | 4 (≈ 29.2 µM) |
| O=C(NNC(=O)c1ccc2[nH]c(-c3ccc([N+](=O)[O-])o3)nc2c1)c1cccc(Oc2ccccc2)c1 | 25 (≈ 51.7 µM) |
| COc1ccc(C(=O)NNC(=O)c2ccc3[nH]c(-c4ccc([N+](=O)[O-])o4)nc3c2)cc1OC | 25 (≈ 55.4 µM) |
| O=C(NNC(=O)c1ccc2[nH]c(-c3ccc([N+](=O)[O-])o3)nc2c1)c1ccccc1 | 6.25 (≈ 16 µM) |
| COc1cc(C(=O)NNC(=O)c2ccc3[nH]c(-c4ccc([N+](=O)[O-])s4)nc3c2)cc(OC)c1OC | > 25 |
| COc1cccc(C(=O)NNC(=O)c2ccc3[nH]c(-c4ccc([N+](=O)[O-])s4)nc3c2)c1 | 25 (≈ 57.2 µM) |
| COc1cccc(C(=O)NNC(=O)c2ccc3[nH]c(-c4ccc([N+](=O)[O-])o4)nc3c2)c1 | 25 (≈ 59.3 µM) |
